# Rows were chosen to be rich in hits. Some 4% of all compounds tested hit in one or more screens of this group.
# TAAR1 antagonist: antagonists of human TAAR1 | Q96RJ0 | inhibition, % at 3 µM | 360,000 tested, 1.5% active | CHO RD-HGA16 TAAR1, Fluo-8 calcium fluorescence, antagonist;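 active = inhibition above a per-plate cutoff, the mean inhibition of test compounds on that plate plus 3 SD, cut at about 49% in these data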
# Target sequence (Q96RJ0 whole entry, looked up): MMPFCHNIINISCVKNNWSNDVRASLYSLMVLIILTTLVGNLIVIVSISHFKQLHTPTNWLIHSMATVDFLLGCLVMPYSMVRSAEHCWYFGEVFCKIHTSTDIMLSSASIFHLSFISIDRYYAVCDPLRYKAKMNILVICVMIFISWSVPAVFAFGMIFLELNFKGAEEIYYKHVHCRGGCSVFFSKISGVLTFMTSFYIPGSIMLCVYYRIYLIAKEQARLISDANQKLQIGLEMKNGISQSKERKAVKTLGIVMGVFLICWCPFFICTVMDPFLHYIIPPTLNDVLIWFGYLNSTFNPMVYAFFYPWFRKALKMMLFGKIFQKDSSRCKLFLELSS
#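 Test system – hTAAR1-expressing CHO RD-HGA16 cells, Gα16-coupled · Also added – β-PEA at EC80 concentration, post-compound challenge · Compound – 3 µM, single point · Incubation – dye loading 75 min at 37 °C, then 30 min room temperature · Measured by – Fluo-8 intracellular calcium dye fluorescence, real-time kinetic reads · Benchmarks – vehicle and agonist controls · Replicates – singlicate, one well per test compound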
# OX1R antag-1: blocks the human orexin 1 receptor. O43613. CHO/OX1R cells, Fluo-8 calcium fluorescence, orexin A. inhibition, % at 5 µM. 330,000 tested, 0.43% active;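 active = inhibition above its plate's threshold, mean inhibition of all tested compounds on the plate plus 3 SD, cut at about 37% in these data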
# OX1R antag-2: blocks the human orexin 1 receptor. inhibition, % at 6.6 µM. AID 485270. OX1R-expressing cells, FRET antagonist read-out. O43613. 330,000 tested, 1.8% active; in the data active = inhibition mostly above about 38%, no sharp cut-off; inactive = mostly below about 40%
# TAAR1 agonist: agonists of human TAAR1. Q96RJ0. CHO RD-HGA16 TAAR1, Fluo-8 calcium fluorescence; vehicle wells 0%, saturating PEA agonist 100%. activation, % at 3 µM. 360,000 tested, 0.99% active. AID 624467;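 active = activation above the mean activation of all test compounds in the run plus 3 SD, cut at about 38% in these data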
#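 Signal – calcium-sensitive Fluo-8 signal, excitation 470-495, emission 515-575 nm · System – RD-HGA16 (CHO) cells co-expressing Gα16 and hTAAR1 · Incubation – 17-24 h seeding, 75 min 37 °C dye, 30 min RT · Compound dosing – 3 µM single concentration · Repeats – no replicates (n 1)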
# CHO parental Ca: counter-screen: ATP calcium response change in parental CHO cells; 330,000 tested, 0.63% active; inhibition, % at 5.6 µM; parental CHO-K1, ATP-induced calcium, Fluo-8 fluorescence; AID 463079;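 active = inhibition above that plate's mean sample inhibition plus 3 SD, cut at about 26% in these data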
#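 material = parental CHO cells | also added = ATP as calcium-mobilizing challenge | dosing = single point at 5.6 µM | detection = intracellular calcium via Fluo-8 no-wash fluorescent dye | read-out = % inhibition | benchmarks = low control ATP plus DMSO, high control DMSO only | repeats = one well per compound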
# TAAR1 ag conf: confirmation of human TAAR1 agonists; shares compounds with TAAR1 agonist; CHO RD-HGA16 TAAR1, Fluo-8 calcium fluorescence; scaled: DMSO 0%, maximal phenethylamine 100%; activation, % at 3 µM; 2,400 tested, 82% active; AID 651783;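 active = activation above a cutoff set at the run's mean compound activation plus 3 SD, cut at about 39% in these data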
# Ga16 ag counter: nonselective agonist in parental cells, TAAR1 agonist counter-screen | shares compounds with TAAR1 agonist | CHO-Ga16 parental, Fluo-8 calcium fluorescence; normalized to maximal ATP response, DMSO zero | activation, % at 3 µM | 2,400 tested, 50% active | AID 651787;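 active = activation above the run cutoff, the mean activation over all tested wells plus 3 SD, cut at about 12% in these data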
# TAAR1 desens: TAAR1 response desensitization, agonist counter-screen; AID 651951; shares compounds with TAAR1 agonist; 2,400 tested, 46% active; inhibition, % at 3 µM; CHO RD-HGA16 hTAAR1, Fluo-8 calcium, beta-PEA response inhibition;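 active = inhibition above the run cutoff, the mean inhibition of all test compounds plus 3 SD, cut at about 49% in these data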;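 note: beta-PEA stimulus applied at its EC80; loss of beta-PEA calcium signal after compound pretreatment read as receptor desensitization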
# Ga16 nonsel ant: nonselective Ga16 antagonism, counter-screen; AID 651952; inhibition, % at 3 µM; 2,400 tested, 39% active; shares compounds with TAAR1 agonist; CHO-Ga16 ATP-induced calcium, Fluo-8 fluorescence;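 active = inhibition above the plate's mean compound inhibition plus 3 SD, computed per plate, cut at about 22% in these data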
# A number is an active result; - = inactive; . = not tested or not shown; ! = not confirmed by another sample.
SMILES,TAAR1 antagonist,OX1R antag-1,OX1R antag-2,TAAR1 agonist,CHO parental Ca,TAAR1 ag conf,Ga16 ag counter,TAAR1 desens,Ga16 nonsel ant
CN(CCOc1ccccc1)C(=O)CCc1c[nH]c2ccccc12,-,-,-,-,-,.,.,.,.
Nc1nc2c(ncn2[C@@H]2O[C@H](C(=O)NCCCc3ccccc3)[C@@H](O)[C@H]2O)c(=O)[nH]1,-,.,.,56,.,69,-,-,-
COC(=O)C1=C(C)N(C)C(=NCc2ccc3c(c2)OCO3)NC1c1ccccc1 (stereo not given),-,.,.,-,.,.,.,.,.
CS(=O)(=O)c1nc(-c2ccc(Br)cc2)cc(-c2ccccc2)c1C#N,-,-,-,-,-,.,.,.,.
NC(=O)CSc1nnc(-c2cc3ccccc3o2)n1Cc1ccccc1,-,-,-,-,-,.,.,.,.
C=CCC[C@H](Cc1ccc(F)cc1)C(=O)OC[C@H](Cc1c[nH]c2ccccc12)NC(=O)[C@@H](CC=C)CC(=O)N[C@@H](CO)Cc1ccccc1,-,-,-,-,-,.,.,.,.
Cc1cc(C)c[n+](-c2[nH]c(=O)sc2/C=N/NC([S-])=Nc2ccccc2)c1,-,-,-,-,-,.,.,.,.
CC1=C(C)CC(C(=O)NCCc2ccc(F)cc2)C(C(=O)O)C1 (stereo not given),-,-,-,73.2,-,75.3,-,-,-
CCCC1=NN2C(=N)/C(=C\c3cc(C)n(Cc4ccccc4)c3C)C(=O)N=C2S1,100.6,104.3,-,117.1,86.5,110.9,96.3,106.2,100.3
O=C(N/N=C/c1cc([N+](=O)[O-])cc(Br)c1O)C12CC3CCC(CC(C3)C1)C2,-,-,-,50.0,-,65.8,54.1,-,-
Cc1csc(NC(C)c2nc3cc(C(F)(F)F)ccc3n2CCCO)n1 (stereo not given),-,-,-,-,-,.,.,.,.
Cc1ccc(C(=O)NC(=S)NNC(=O)c2cccc([N+](=O)[O-])c2)cc1,-,.,.,83,.,101,75,62,35
CC(=O)Nc1cccc(C(=O)N/N=C/c2ccc(F)cc2)c1,-,-,-,-,-,.,.,.,.
CCOc1ccc(-c2c(C(=O)N/N=C/c3cccs3)nnn2-c2nonc2N)cc1,-,-,-,96,-,127,80,60,32
CN(c1ccc(OCC(=O)OCC(=O)Nc2ccc(F)cc2)cc1)S(=O)(=O)c1ccc(Cl)cc1,-,-,-,-,-,.,.,.,.
COc1ccc(N2CC(C(=O)N[C@@H](C)C(=O)NCCc3ccccc3)CC2=O)cc1 (stereo not given in full),-,-,-,62.0,-,47.6,-,-,-
CCCCCCCCCCCCCCCC[n+]1ccccc1,73.2,.,.,51.6!,.,-,-,-,-
CC1CCCCN1C(=S)NCCc1ccccc1 (stereo not given),-,-,-,46.6,-,-,-,-,-
O=C(NCc1cccnc1)C1CC(=O)N(CCc2ccccc2)C1 (stereo not given),-,-,-,-,-,.,.,.,.
COc1ccc(-c2nc3ccc(Cl)cn3c2Cc2ccc(C)cc2)cc1OC,-,.,.,-,.,.,.,.,.
N/C(Cc1cccc2ccccc12)=N\OC(=O)c1ccccc1F,-,.,.,70,.,81,-,-,-
COc1ccccc1/C=C/C(=O)NCC(=O)n1nc(C)cc1C,-,-,-,-,-,.,.,.,.
COc1ccccc1N(CC(O)Cn1c2ccccc2c2ccccc21)S(=O)(=O)c1ccccc1 (stereo not given),-,-,-,-,-,.,.,.,.
O=C(CSc1nnc(-c2ccc(Cl)cc2)n1Cc1ccco1)Nc1ccc2c(c1)OCCO2,-,-,-,-,-,.,.,.,.
COc1ccc(S(N)(=O)=O)cc1C(=O)NNC(=O)c1cccc(S(=O)(=O)N2CCOCC2)c1,-,.,.,-,.,.,.,.,.
SMILES,TAAR1 antagonist,OX1R antag-1,OX1R antag-2,TAAR1 agonist,CHO parental Ca,TAAR1 ag conf,Ga16 ag counter,TAAR1 desens,Ga16 nonsel ant
Cc1cc(C)nc(N2CCC(C(=O)NCCc3ccc(F)cc3)CC2)n1,-,-,-,-,-,.,.,.,.
CC1CCCCN1S(=O)(=O)c1ccc(C(=O)N(CCCN(C)C)c2nc3ccc(Br)cc3s2)cc1 (stereo not given),-,-,-,50.7,-,68.8,52.4,56.8,56.3
O=C(CCCN1C(=O)/C(=C\c2cccc(Br)c2)SC1=S)Nc1ccc(C(=O)O)cc1,-,.,.,-,.,.,.,.,.
Cc1cnc(C(=O)OCC(=O)NCc2ccc3c(c2)OCO3)cn1,-,-,-,-,-,.,.,.,.
Cc1ccccc1-c1nc(CS(=O)(=O)CC(=O)NCCc2ccccc2)c(C)o1,-,-,-,72,-,76,-,63,-
CC(C)c1onc(C(=O)N(C)Cc2ccccc2)c1[N+](=O)[O-],-,-,-,-,-,.,.,.,.
COc1cc(C#Cc2c(-c3cncn3C)n(C)c3ccc(-c4cnc(N5CCOCC5)nc4)cc23)cc(OC)c1,-,-,-,-,-,.,.,.,.
COc1ccc(-c2[nH]ncc2N=Nc2cc(C)cc(C)c2)cc1,-,-,-,-,-,.,.,.,.
CCOC(=O)c1cn(C2CC2)c2c(F)c(F)c(F)cc2c1=O,-,-,-,49,-,-,-,-,-
NC(=O)c1cnn(-c2cc(Oc3ccccc3)ncn2)c1N,-,-,-,-,-,.,.,.,.
CC(=O)Nc1ccc(NS(=O)(=O)c2ccc(-c3cnc(C4CC4)o3)cc2)cc1,-,-,-,-,-,.,.,.,.
Cc1ccccc1OCCC(=O)OCC(=O)Nc1ccc(C)c(S(=O)(=O)N2CCCCC2)c1,-,.,.,-,.,.,.,.,.
O=C(O)C1C2C=CC(C2)C1C(=O)NCCC1=CCCCC1 (stereo not given),71.3,-,-,72.4,-,88.6,-,83.6,-
Cc1ccccc1OCCC(=O)Nc1cc(S(=O)(=O)N2CCCCC2)ccc1N1CCN(C)CC1,49.3,.,.,89.6,.,105.4,73.4,78.4,58.8
CCn1c(C)nc2cc(C(=O)NNC(=O)c3ccc(C)cc3)ccc21,-,-,-,-,-,.,.,.,.
CCn1cc(C(=O)N2CCN(c3cccc(C)c3C)CC2)c(=O)c2ccc(C)nc21,-,-,-,-,-,.,.,.,.
Cc1ccc(S(=O)(=O)n2ccc(OC(=O)c3cccs3)n2)cc1,-,-,-,98.7,-,81.4,45.0,-,-
CCOc1ccc(NC(=O)Cn2nnc(-c3ccccc3F)n2)cc1,-,-,-,75,-,-,-,-,-

# Screening results as filed in PubChem.
